The record followed here is ChEMBL document CHEMBL1123302, “Antagonists of substance P. Further modifications of substance P antagonists obtained by replacing either positions 7, 9 or 7, 8 and 11 of SP with D-amino acid residues” (J Med Chem, 1986).

Assay [1] has as its target Substance-P receptor (Rattus norvegicus) (UniProt P14600). Nature of the assay: Antagonistic activity against Substance P(6-11) receptor in rat spinal cord at concentration of 10 uM.
The target in assay [2] is Substance-P receptor (Cavia porcellus) (UniProt P30547). Nature of the assay: In vitro inhibition of substance P (6-11) hexapeptide induced contractions of the guinea pig ileum at 10 uM. The format is tissue-based. An outline of the steps:
(§1)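 Agonist (SP or SP(6-11)-hexapeptide) dose-response curves on a 3-min cycle with 1-min contact, then washout. Dose ratio = agonist EC50 with antagonist / EC50 alone. At least two preparations per compound; ratios below 2 taken as insignificant.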

For assay [3] the target is unchanged. Nature of the assay: In vitro inhibition of substance P induced contractions of the guinea pig ileum at 5 uM. The format is tissue-based. A digest of the protocol:
as §1

Assay [4] has the same target. Nature of the assay: In vitro inhibition of substance P (6-11) hexapeptide induced contractions of the guinea pig ileum at 5 uM. The assay is classed as tissue-based. A digest of the protocol:
as §1

For assay [5] the target is unchanged. Nature of the assay: In vitro inhibition of substance P induced contractions of the guinea pig ileum at 10 uM. The format is tissue-based. An outline of the steps:
as §1

In assay [6] the target is Metabotropic glutamate receptor 3 (Rattus norvegicus) (UniProt P31422). Nature of the assay: Antagonistic activity against Glutamate receptor in rat spinal cord at concentration of 10 uM. The format is functional, tissue-based. A digest of the protocol:
(§2)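 Neonatal rat spinal cord, hemisected sagittally, superfused at 1 mL/min with oxygenated Krebs-Henseleit medium containing 0.5% urethane at room temperature. Agonists were given in 2-mL doses in the superfusate. Antagonist was superfused continuously for at least 15 min before agonist retesting. Read-out was ventral root depolarization (DC potential, ventral root vs cord body), measured as amplitude and area of response.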

For assay [7], the target named is Substance-P receptor (Rattus norvegicus) (UniProt P14600). Nature of the assay: Antagonistic activity against Substance P receptor in rat spinal cord at concentration of 10 uM.
Sequence of Substance-P receptor (Rattus norvegicus) (P14600 whole entry, looked up): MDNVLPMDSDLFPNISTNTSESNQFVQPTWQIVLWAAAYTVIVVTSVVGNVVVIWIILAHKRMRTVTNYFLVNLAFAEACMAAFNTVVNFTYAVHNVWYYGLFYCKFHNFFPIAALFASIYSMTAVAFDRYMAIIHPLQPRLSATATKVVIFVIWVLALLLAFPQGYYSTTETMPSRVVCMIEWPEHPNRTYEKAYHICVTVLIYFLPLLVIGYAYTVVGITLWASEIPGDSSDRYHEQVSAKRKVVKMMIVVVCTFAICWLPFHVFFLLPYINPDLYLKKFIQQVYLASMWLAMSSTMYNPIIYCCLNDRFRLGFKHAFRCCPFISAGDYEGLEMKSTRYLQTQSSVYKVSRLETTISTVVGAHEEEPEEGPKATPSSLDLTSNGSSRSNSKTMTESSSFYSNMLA
Another assay concerns the target Substance-P receptor (Rattus norvegicus, UniProt P14600). Nature of the assay: Histamine releasing activity of Substance P from isolated rat peritoneal mast cells. The assay is classed as functional. An outline of the steps:
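Histamine release from isolated rat peritoneal mast cells, method of Fretwell et al. Dose-response curves were built over a range of concentrations, and EC50 values were calculated from the curves.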

Assay [8] concerns the target Substance-P receptor (Rattus norvegicus) (UniProt P14600). Nature of the assay: Antagonistic activity against Substance P receptor in rat spinal cord at concentration of 50 uM.
For assay [9] the target is unchanged. Nature of the assay: Antagonistic activity against Substance P receptor in rat spinal cord at concentration of 5 uM.
Assay [10] addresses Metabotropic glutamate receptor 3 (Rattus norvegicus) (UniProt P31422). Nature of the assay: Antagonistic activity against Glutamate receptor in rat spinal cord at concentration of 50 uM. The format is functional, tissue-based. An outline of the steps:
as §2

The target in assay [11] is Substance-P receptor (Rattus norvegicus) (UniProt P14600). Nature of the assay: Antagonistic activity against Substance P(6-11) receptor in rat spinal cord at concentration of 50 uM.
Assay [12] shares this target. Nature of the assay: Antagonistic activity against Substance P(6-11) receptor in rat spinal cord at concentration of 5 uM.

Sequence of Metabotropic glutamate receptor 3 (Rattus norvegicus) (P31422 23-879 limits assumed): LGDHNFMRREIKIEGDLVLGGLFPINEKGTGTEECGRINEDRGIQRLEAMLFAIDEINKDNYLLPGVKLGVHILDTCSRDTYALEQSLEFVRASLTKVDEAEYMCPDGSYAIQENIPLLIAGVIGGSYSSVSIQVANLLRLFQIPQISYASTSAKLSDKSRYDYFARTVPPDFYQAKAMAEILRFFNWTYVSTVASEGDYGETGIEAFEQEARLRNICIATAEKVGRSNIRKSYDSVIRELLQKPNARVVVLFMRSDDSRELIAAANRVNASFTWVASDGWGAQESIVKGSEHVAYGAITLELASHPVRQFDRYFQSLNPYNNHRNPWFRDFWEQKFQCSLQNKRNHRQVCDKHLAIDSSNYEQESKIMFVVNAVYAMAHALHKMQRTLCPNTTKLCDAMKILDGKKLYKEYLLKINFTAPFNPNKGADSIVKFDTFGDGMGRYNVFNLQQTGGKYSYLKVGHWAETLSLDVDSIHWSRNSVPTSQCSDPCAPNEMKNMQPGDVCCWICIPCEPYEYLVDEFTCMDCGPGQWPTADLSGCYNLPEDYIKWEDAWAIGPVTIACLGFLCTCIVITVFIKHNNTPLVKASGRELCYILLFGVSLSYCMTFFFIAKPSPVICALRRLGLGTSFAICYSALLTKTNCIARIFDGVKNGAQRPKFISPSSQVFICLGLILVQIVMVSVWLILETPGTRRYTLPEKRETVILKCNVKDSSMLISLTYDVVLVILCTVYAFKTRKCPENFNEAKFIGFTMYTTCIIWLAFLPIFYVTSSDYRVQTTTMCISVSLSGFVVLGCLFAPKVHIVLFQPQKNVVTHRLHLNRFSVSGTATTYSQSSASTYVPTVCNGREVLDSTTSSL
Sequence of Substance-P receptor (P14600 whole entry): as the sequence (P14600 whole entry, looked up) above
Sequence of Substance-P receptor (Cavia porcellus) (P30547 whole entry): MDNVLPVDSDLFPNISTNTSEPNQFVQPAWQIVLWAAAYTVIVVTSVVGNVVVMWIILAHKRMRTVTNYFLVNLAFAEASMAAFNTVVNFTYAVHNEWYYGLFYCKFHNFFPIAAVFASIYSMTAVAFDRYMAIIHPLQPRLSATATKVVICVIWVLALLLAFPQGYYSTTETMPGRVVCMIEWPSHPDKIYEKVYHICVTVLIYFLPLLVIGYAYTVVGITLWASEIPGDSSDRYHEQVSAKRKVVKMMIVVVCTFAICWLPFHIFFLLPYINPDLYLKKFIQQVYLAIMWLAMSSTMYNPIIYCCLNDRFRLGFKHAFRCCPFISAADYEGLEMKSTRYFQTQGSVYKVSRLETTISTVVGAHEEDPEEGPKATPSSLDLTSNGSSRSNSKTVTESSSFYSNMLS

With `COC(=O)[C@H](CCSC)NC(=O)[C@H](CC(C)C)NC(=O)[C@@H](Cc1c[nH]c2ccccc12)NC(=O)[C@H](Cc1ccccc1)NC(=O)[C@@H](Cc1ccccc1)NC(=O)[C@H](CCCCN)NC(=O)[C@H](CC(N)=O)NC(=O)C1CCCN1C(=O)[C@H](CCCCN)NC(=O)C1CCCN1C(=O)[C@@H](N)CCCN=C(N)N` (stereo in doubt), the Change in amplitude response was -54% in assay [1], 8% in [6] and 9% in [7]. Besides, the Activity in assay [2], in assay [3], in [4] and in assay [5] was less than 2 dose ratio each time.
Turning to `COC(=O)[C@@H](CCSC)NC(=O)[C@H](CC(C)C)N(C)C(=O)CN(C)C(=O)[C@H](Cc1ccccc1)NC(=O)[C@@H](Cc1ccccc1)NC(=O)[C@H](CCC(N)=O)NC(=O)[C@H](CCC(N)=O)NC(=O)C1CCCN1C(=O)[C@H](CCCCN)NC(=O)C1CCCN1C(=O)[C@@H](N)CCCN=C(N)N` (stereo in doubt), the Activity in [2] is 2.5 dose ratio; in assay [3] it was less than 2 dose ratio; in [4], less than 2 dose ratio; in assay [5], less than 2 dose ratio.
Broadly, the IC50 is the point on the concentration scale where inhibition reaches its midpoint. A higher IC50 goes with weaker potency. As for `CSCCC(NC(=O)C(CC(C)C)NC(=O)[C@@H](Cc1c[nH]c2ccccc12)NC(=O)[C@H](Cc1ccccc1)NC(=O)[C@@H](Cc1c[nH]c2ccccc12)NC(=O)[C@H](CCC(N)=O)NC(=O)[C@H](CCC(N)=O)NC(=O)[C@@H]1CCCN1C(=O)[C@H](CCCCN)NC(=O)[C@H]1CCCN1C(=O)[C@@H](N)CCCNC(=N)N)C(N)=O` (stereo in doubt), on Substance-P receptor, it took 4 µM to reach half-maximal inhibition (IC50).
As to `COC(=O)C(CCSC)NC(=O)[C@@H](CC(C)C)SCCNC(=O)[C@@H](Cc1ccccc1)NC(=O)[C@H](Cc1ccccc1)NC(=O)[C@H](CCC(N)=O)NC(=O)[C@H](CCC(N)=O)NC(=O)[C@H]1CCCN1C(=O)[C@H](CCCCN)NC(=O)[C@H]1CCCN1C(=O)[C@@H](N)CCCN=C(N)N` (stereo in doubt), the Activity is 19 dose ratio in assay [2], less than 2 dose ratio in assay [3], 3.1 dose ratio in assay [4] and less than 2 dose ratio in [5].
As for `COC(=O)[C@@H](CCSC)NC(=O)[C@H](CC(C)C)SCCNC(=O)[C@H](Cc1ccccc1)NC(=O)[C@@H](Cc1ccccc1)NC(=O)[C@H](CCCN=C(N)N)NC(=O)[C@H](CC(N)=O)NC(=O)OCc1ccccc1`, the Activity in assay [2] was 225 dose ratio; in [3], 5.8 dose ratio; in [4], 69 dose ratio; in assay [5], 18.2 dose ratio.
The corresponding values for `COC(=O)C(CCSC)NC(=O)[C@H](CC(C)C)SCCNC(=O)[C@@H](Cc1ccccc1)NC(=O)[C@@H](Cc1ccccc1)NC(=O)[C@H](CCC(N)=O)NC(=O)[C@H](CCC(N)=O)NC(=O)[C@H]1CCCN1C(=O)[C@H](CCCCN)NC(=O)[C@H]1CCCN1C(=O)[C@@H](N)CCCN=C(N)N` (stereo in doubt) are 3.4 dose ratio, 2.7 dose ratio, 2.5 dose ratio and 3.6 dose ratio.
In the case of `COC(=O)[C@@H](CCSC)NC(=O)[C@@H](CC(C)C)SCCNC(=O)[C@@H](Cc1ccccc1)NC(=O)[C@@H](Cc1ccccc1)NC(=O)[C@H](CCC(N)=O)NC(=O)[C@H](CCC(N)=O)NC(=O)[C@H]1CCCN1C(=O)[C@H](CCCCNC(=O)OCc1ccccc1)NC(=O)[C@H]1CCCN1C(=O)[C@H](CCCN=C(N)N)NC(=O)OCc1ccccc1`, the IC50 against Substance-P receptor was determined as 25 µM.
For the molecule `COC(=O)[C@@H](CCSC)NC(=O)[C@H](CC(C)C)SCCNC(=O)[C@H](Cc1ccccc1)NC(=O)[C@@H](Cc1ccccc1)NC(=O)[C@H](CCCN=C(N)N)NC(=O)[C@H](CC(N)=O)NC(=O)C1CCCN1C(=O)[C@H](CCCCNC(=O)OCc1ccccc1)NC(=O)C1CCCN1C(=O)[C@H](CCCN=C(N)N)NC(=O)OCc1ccccc1` (stereo in doubt), the Activity in assay [2] turned out to be 68 dose ratio; in assay [3], 18.5 dose ratio; in assay [4] it was 54.5 dose ratio; in [5], 20 dose ratio.
For `COC(=O)[C@@H](CCSC)NC(=O)[C@@H](CC(C)C)NC(=O)CNC(=O)[C@@H](Cc1c[nH]c2ccccc12)NC(=O)[C@@H](Cc1c[nH]c2ccccc12)NC(=O)[C@H](CCC(N)=O)NC(=O)[C@H](CCC(N)=O)NC(=O)[C@@H]1CCCN1C(=O)[C@H](CCCCNC(=O)OCc1ccccc1)NC(=O)[C@@H]1CCCN1C(=O)[C@H](CCCN=C(N)N)NC(=O)OCc1ccccc1` the same measures were 37 dose ratio, 15 dose ratio, 34 dose ratio and 17.2 dose ratio.
For `COC(=O)[C@@H](CCSC)NC(=O)[C@H](CC(C)C)N(C)C(=O)CN(C)C(=O)[C@H](Cc1ccccc1)NC(=O)[C@@H](Cc1ccccc1)NC(=O)[C@H](CCC(N)=O)NC(=O)[C@H](CCC(N)=O)NC(=O)C1CCCN1C(=O)OC(C)(C)C` (stereo in doubt) the same measures were less than 2 dose ratio, less than 2 dose ratio, less than 2 dose ratio and less than 2 dose ratio.
For `COC(=O)[C@H](CCSC)NC(=O)[C@H](CC(C)C)NC(=O)[C@@H](Cc1c[nH]c2ccccc12)NC(=O)[C@H](Cc1ccccc1)NC(=O)[C@@H](Cc1ccccc1)NC(=O)[C@H](CCCN=C(N)N)NC(=O)[C@H](CC(N)=O)NC(=O)C1CCCN1C(=O)[C@H](CCCCN)NC(=O)C1CCCN1C(=O)[C@@H](N)CCCN=C(N)N` (stereo in doubt) the same measures were 4 dose ratio, 2.2 dose ratio, 2.2 dose ratio and 6 dose ratio.
On Substance-P receptor, `COC(=O)[C@@H](CCSC)NC(=O)[C@H](CC(C)C)SCCNC(=O)[C@@H](Cc1ccccc1)NC(=O)[C@@H](Cc1ccccc1)NC(=O)[C@H](CCC(N)=O)NC(=O)[C@H](CCC(N)=O)NC(=O)[C@H]1CCCN1C(=O)[C@H](CCCCNC(=O)OCc1ccccc1)NC(=O)[C@H]1CCCN1C(=O)[C@H](CCCNC(=N)N)NC(=O)OCc1ccccc1` gave an IC50 of 33 µM.
`COC(=O)[C@@H](CCSC)NC(=O)[C@H](CC(C)C)SCCNC(=O)[C@H](Cc1ccccc1)NC(=O)[C@@H](Cc1ccccc1)NC(=O)[C@H](CCC(N)=O)NC(=O)[C@H](CCC(N)=O)NC(=O)C1CCCN1C(=O)OC(C)(C)C` (stereo in doubt): the Change in amplitude response was -54% in assay [8]; 40% in [9]; -43% in assay [10]; -74% in assay [11]; -28% in assay [12]. Besides, the Activity in assay [2] is 10 dose ratio; in [3], less than 2 dose ratio; in assay [4], 3 dose ratio; in [5], 2.3 dose ratio.
In the case of `COC(=O)[C@@H](CCSC)NC(=O)C(CC(C)C)NC(=O)[C@@H](Cc1c[nH]c2ccccc12)NC(=O)[C@H](Cc1c[nH]c2ccccc12)NC(=O)[C@@H](Cc1c[nH]c2ccccc12)NC(=O)[C@H](CCC(N)=O)NC(=O)[C@H](CCC(N)=O)NC(=O)[C@@H]1CCCN1C(=O)[C@H](CCCCNC(=O)OCc1ccccc1)NC(=O)[C@@H]1CCCN1C(=O)[C@H](CCCN=C(N)N)NC(=O)OCc1ccccc1` (stereo in doubt), the Activity in assay [2] amounted to 10.7 dose ratio; in [3] it was 6.2 dose ratio; in assay [4], 7.2 dose ratio; in [5], 9.8 dose ratio.
At Substance-P receptor, `CSCC[C@H](NC(=O)[C@H](CC(C)C)NC(=O)[C@@H](Cc1c[nH]c2ccccc12)NC(=O)[C@H](Cc1ccccc1)NC(=O)[C@@H](Cc1ccccc1)NC(=O)[C@H](CCCNC(=N)N)NC(=O)[C@H](CC(N)=O)NC(=O)[C@@H]1CCCN1C(=O)[C@H](CCCCNC(=O)OCc1ccccc1)NC(=O)[C@H]1CCCN1C(=O)[C@H](CCCNC(=N)N)NC(=O)OCc1ccccc1)C(N)=O` returned an IC50 of 0.5 µM.
As to `CSCC[C@H](NC(=O)[C@H](CC(C)C)NC(=O)[C@@H](Cc1c[nH]c2ccccc12)NC(=O)[C@H](Cc1ccccc1)NC(=O)[C@@H](Cc1ccccc1)NC(=O)[C@H](CCCN=C(N)N)NC(=O)[C@H](CC(N)=O)NC(=O)C1CCCN1C(=O)[C@H](CCCCN)NC(=O)C1CCCN1C(=O)[C@@H](N)CCCN=C(N)N)C(=O)O` (stereo in doubt), the Activity in [2], in [3], in [4] and in assay [5] was less than 2 dose ratio in each case.
In the case of `COC(=O)[C@@H](CCSC)NC(=O)C(CC(C)C)SCCNC(=O)[C@H](Cc1ccccc1)NC(=O)[C@@H](Cc1ccccc1)NC(=O)[C@H](CCC(N)=O)NC(=O)[C@H](CCC(N)=O)NC(=O)C1CCCN1C(=O)OC(C)(C)C` (stereo in doubt), the Change in amplitude response was -62% in assay [8]; 42% in assay [9]; -50% in [10]; -80% in assay [11]; -7% in assay [12]. Also, the Activity in assay [2], in assay [3], in assay [4] and in [5] was less than 2 dose ratio each time.
